ChEMBL document CHEMBL4184273, “Discovery of chromenes as inhibitors of macrophage migration inhibitory factor” (Bioorg Med Chem, 2018)
Calls of active or inactive are those of the source. The rule behind the calls is not given here.

What was measured:
[1] = molecular target: T1, Macrophage migration inhibitory factor (Homo sapiens) (UniProt P14174); test: Inhibition of recombinant His-tagged MIF tautomerase activity (unknown origin) at 25 uM using 4-HPP as substrate relative to control
T1 sequence (whole entry): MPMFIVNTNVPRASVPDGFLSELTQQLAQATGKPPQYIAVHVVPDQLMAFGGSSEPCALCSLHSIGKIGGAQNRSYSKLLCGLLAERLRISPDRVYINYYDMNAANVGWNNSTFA
Method in brief: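 Single-point screen at final inhibitor 25 µM in 5% DMSO (from 10 mM DMSO stocks diluted in 0.4 M boric acid pH 6.2). MIF final 340 nM; reaction started with 4-HPP (final 0.5 mM; pre-equilibrated overnight in 50 mM ammonium acetate pH 6.0). Absorbance at 306 nm followed over time. Vehicle control 5% DMSO; no-MIF negative control. Mean of at least 2 independent experiments.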

[2] = molecular target: T2, Macrophage migration inhibitory factor (Homo sapiens, UniProt P14174); test: Inhibition of recombinant His-tagged MIF tautomerase activity (unknown origin) using 4-HPP as substrate
T2 sequence (P14174 whole entry): T1 sequence (whole entry)

[3] = molecular target: T2, Macrophage migration inhibitory factor; test: (§1) Inhibition of recombinant His-tagged MIF tautomerase activity (unknown origin) using 4-HPP as substrate pretreated for 2 mins followed by substrate addition
Method in brief: (§2)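 Time-dependence test: inhibitor (125–0 µM, 1.6-fold series in 5% DMSO) preincubated with MIF (340 nM) for 2 or 40 min before 4-HPP was added (final 0.5 mM). IC50 curves were built from the 306 nm absorbance increase in boric acid pH 6.2, and the two preincubation times were compared.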

[4] = molecular target: T2, Macrophage migration inhibitory factor; test: (§3) Inhibition of recombinant His-tagged MIF tautomerase activity (unknown origin) using 4-HPP as substrate pretreated for 40 mins followed by substrate addition; method in brief: as §2
[5] = molecular target: T1, Macrophage migration inhibitory factor (Homo sapiens); test: Time-dependent inhibition of recombinant His-tagged MIF tautomerase activity (unknown origin) using 4-HPP as substrate; method in brief: as §2
[6] = molecular target: T1, Macrophage migration inhibitory factor (Homo sapiens); test: Reversible inhibition of recombinant His-tagged MIF tautomerase activity (unknown origin) assessed as recovery of enzyme activity at 125 uM using 4-HPP as substrate by substrate dilution method
Method in brief: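 Jump-dilution: MIF (34 µM) was mixed with inhibitor (125 µM, 5% DMSO), then diluted 100-fold into 4-HPP (0.5 mM) in boric acid. Absorbance at 306 nm was plotted against time to follow activity recovery. The control was treated the same way with 5% DMSO and no inhibitor.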

[7] = molecular target: T1, Macrophage migration inhibitory factor (Homo sapiens); test: as §1; method in brief: as §2
[8] = molecular target: T1, Macrophage migration inhibitory factor (Homo sapiens); test: as §3; method in brief: as §2

SMILES	inhibition [1]	also measured
CCCCCCCCCCCCN1C(=O)CC2C(=C(N)Oc3cc(OCc4ccc(Cl)cc4)ccc32)C1=O (stereo not given)	80%	IC50 [2]: 7.1 µM
COCCN1C(=O)CC2C(=C(N)Oc3cc(C)ccc32)C1=O (stereo not given)	0%	
Cc1ccc2c(c1)OC(N)=C1C(=O)N(CCc3ccc(Cl)cc3Cl)C(=O)CC12 (stereo not given)	20%	
C#CCN1C(=O)CC2C(=C(N)Oc3cc(C)ccc32)C1=O (stereo not given)	0%	
CCN(CC)CCCN1C(=O)CC2C(=C(N)Oc3ccc(C)cc32)C1=O (stereo not given)	0%	
Cc1ccc2c(c1)OC(N)=C1C(=O)N(Cc3ccncc3)C(=O)CC12 (stereo not given)	0%	
COc1ccc2c(c1)OC(N)=C1C(=O)N(CCCN(C)C)C(=O)CC12 (stereo not given)	0%	
Cc1ccc2c(c1)C1CC(=O)N(Cc3ccncc3)C(=O)C1=C(N)O2 (stereo not given)	0%	
Cc1ccc2c(c1)C1CC(=O)N(Cc3cccnc3)C(=O)C1=C(N)O2 (stereo not given)	0%	
NC1=C2C(=O)N(CCc3ccc(Cl)cc3)C(=O)CC2c2ccccc2O1 (stereo not given)	15%	
Cc1ccc2c(c1)OC(N)=C1C(=O)N(CCCN(C)C)C(=O)CC12 (stereo not given)	0%	
Cc1ccc2c(c1)C1CC(=O)N(CCN3CCOCC3)C(=O)C1=C(N)O2 (stereo not given)	0%	
Cc1ccc2c(c1)C1CC(=O)N(Cc3ccco3)C(=O)C1=C(N)O2 (stereo not given)	15%	
CCOCCN1C(=O)CC2C(=C(N)Oc3cc(OCc4ccc(Cl)cc4)ccc32)C1=O (stereo not given)	10%	
Cc1ccc2c(c1)C1CC(=O)N(CC(C)C)C(=O)C1=C(N)O2 (stereo not given)	0%	
CCOc1ccc2c(c1)OC(N)=C1C(=O)N(CCCN3CCOCC3)C(=O)CC12 (stereo not given)	0%	

SMILES	inhibition [1]	also measured
CCCCCCCCCCCCN1C(=O)CC2C(=C(N)Oc3ccc(C)cc32)C1=O (stereo not given)	50%	
CCOCCN1C(=O)CC2C(=C(N)Oc3cc(OCC)ccc32)C1=O (stereo not given)	0%	
NC1=C2C(=O)N(Cc3ccco3)C(=O)CC2c2ccccc2O1 (stereo not given)	0%	
CCOc1ccc2c(c1)OC(N)=C1C(=O)N(CCc3ccc(Cl)cc3Cl)C(=O)CC12 (stereo not given)	30%	
Cc1ccc2c(c1)C1CC(=O)N(CCO)C(=O)C1=C(N)O2 (stereo not given)	0%	
Cc1ccc2c(c1)C1CC(=O)N(CCc3ccc(Cl)cc3Cl)C(=O)C1=C(N)O2 (stereo not given)	20%	
NC1=C2C(=O)N(CCc3ccc(Cl)cc3)C(=O)CC2c2ccc(OCc3ccc(Cl)cc3)cc2O1 (stereo not given)	80%	IC50 [2]: 13 µM
CCCCCCCCCCCCN1C(=O)CC2C(=C(N)Oc3ccccc32)C1=O (stereo not given)	60%	IC50 [2]: 18 µM; IC50 [3]: 13.5 µM; IC50 [4]: 13.8 µM; TDI [5]: inactive; inhibition [6]: Active
Cc1ccc2c(c1)OC(N)=C1C(=O)N(CCc3ccc(Cl)cc3)C(=O)CC12 (stereo not given)	5%	
NC1=C2C(=O)N(CCO)C(=O)CC2c2ccccc2O1 (stereo not given)	0%	
Cc1ccc2c(c1)C1CC(=O)N(Cc3ccc(N)cc3)C(=O)C1=C(N)O2 (stereo not given)	10%	
Cc1ccc2c(c1)C1CC(=O)N(CCc3cccs3)C(=O)C1=C(N)O2 (stereo not given)	10%	
CCCCCCCCCCCCN1C(=O)CC2C(=C(N)Oc3cc(OCC)ccc32)C1=O (stereo not given)	60%	IC50 [2]: 21 µM
COc1ccc2c(c1)OC(N)=C1C(=O)N(CCCN3CCOCC3)C(=O)CC12 (stereo not given)	0%	
CCOc1ccc2c(c1)OC(N)=C1C(=O)N(CC(C)C)C(=O)CC12 (stereo not given)	10%	

Continued, in another order:

inhibition [1]	SMILES	also measured
0%	COCCCN1C(=O)CC2C(=C(N)Oc3cc(OC)ccc32)C1=O (stereo not given)	
50%	CCOc1ccc2c(c1)OC(N)=C1C(=O)N(Cc3cccc4ccccc34)C(=O)CC12 (stereo not given)	
15%	COc1ccc2c(c1)OC(N)=C1C(=O)N(CC(C)C)C(=O)CC12 (stereo not given)	
15%	NC1=C2C(=O)N(CCc3c[nH]c4ccccc34)C(=O)CC2c2ccccc2O1 (stereo not given)	
0%	COc1ccc2c(c1)OC(N)=C1C(=O)N(Cc3ccc(N)cc3)C(=O)CC12 (stereo not given)	
70%	NC1=C2C(=O)N(CCc3c[nH]c4ccccc34)C(=O)CC2c2ccc(OCc3ccc(Cl)cc3)cc2O1 (stereo not given)	IC50 [2]: 8 µM
0%	COc1ccc2c(c1)OC(N)=C1C(=O)N(Cc3cccnc3)C(=O)CC12 (stereo not given)	
45%	NC1=C2C(=O)N(Cc3ccc(N)cc3)C(=O)CC2c2ccc(OCc3ccc(Cl)cc3)cc2O1 (stereo not given)	
0%	COc1ccc2c(c1)OC(N)=C1C(=O)N(Cc3ccncc3)C(=O)CC12 (stereo not given)	
10%	CCOc1ccc2c(c1)OC(N)=C1C(=O)N(Cc3cccnc3)C(=O)CC12 (stereo not given)	
0%	CCOc1ccc2c(c1)OC(N)=C1C(=O)N(Cc3ccc(N)cc3)C(=O)CC12 (stereo not given)	
35%	Cc1ccc2c(c1)OC(N)=C1C(=O)N(Cc3cccc4ccccc34)C(=O)CC12 (stereo not given)	
0%	CCOc1ccc2c(c1)OC(N)=C1C(=O)N(Cc3ccncc3)C(=O)CC12 (stereo not given)	
0%	Cc1ccc2c(c1)OC(N)=C1C(=O)N(Cc3ccc(N)cc3)C(=O)CC12 (stereo not given)	
10%	CCOc1ccc2c(c1)OC(N)=C1C(=O)N(CCc3c[nH]c4ccccc34)C(=O)CC12 (stereo not given)	
0%	NC1=C2C(=O)N(Cc3ccc(N)cc3)C(=O)CC2c2ccccc2O1 (stereo not given)	
15%	NC1=C2C(=O)N(Cc3ccncc3)C(=O)CC2c2ccc(OCc3ccc(Cl)cc3)cc2O1 (stereo not given)	
0%	C#CCN1C(=O)CC2C(=C(N)Oc3cc(OC)ccc32)C1=O (stereo not given)	
15%	COc1ccc2c(c1)OC(N)=C1C(=O)N(CCc3cccs3)C(=O)CC12 (stereo not given)	
25%	COc1ccc2c(c1)OC(N)=C1C(=O)N(Cc3cccc4ccccc34)C(=O)CC12 (stereo not given)	
0%	COc1ccc2c(c1)OC(N)=C1C(=O)N(CCO)C(=O)CC12 (stereo not given)	
40%	CC(C)CN1C(=O)CC2C(=C(N)Oc3cc(OCc4ccc(Cl)cc4)ccc32)C1=O (stereo not given)	
55%	Cc1ccc2c(c1)OC(N)=C1C(=O)N(CCc3c[nH]c4ccccc34)C(=O)CC12 (stereo not given)	IC50 [2]: 6.2 µM; inhibition [7]: Active; inhibition [8]: Active; TDI [5]: inactive
10%	C=CCN1C(=O)CC2C(=C(N)Oc3cc(OCc4ccc(Cl)cc4)ccc32)C1=O (stereo not given)	
25%	Cc1ccc2c(c1)C1CC(=O)N(CCc3c[nH]c4ccccc34)C(=O)C1=C(N)O2 (stereo not given)	
0%	COc1ccc2c(c1)OC(N)=C1C(=O)N(Cc3ccco3)C(=O)CC12 (stereo not given)	
